Source: ChEMBL document CHEMBL3244370, “Synthesis, metabolism, and antitumor activity of deuterated analogues of 1-(2-chloroethyl)-3-cyclohexyl-1-nitrosourea” (J Med Chem, 1978)

Key:
Liver microsome [1] = assay: Retention time in Wistar rat liver microsomes at 50 ug/ml after 10 mins by HPLC analysis; assay type: ADME
Outline: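 Liver microsomes from phenobarbital-pretreated male Wistar rats (protein 2.1 mg/mL), with an NADPH-generating system (NADP, glucose 6-phosphate, MgCl2, G6P dehydrogenase) in 0.1 M phosphate pH 7.4. Incubated under oxygen at 37 °C for 10 min, then extracted with hexane. OH-CCNU isomers resolved by analytical HPLC using n-heptane–dichloromethane–propan-2-ol (960:63:35) at 1.9 mL/min; elution times recorded.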

[2] = Antitumor activity against mouse TLX5 cells allografted in mouse assessed as increase in host survival time at 5 mg/kg relative to control; assay type: functional, TLX-5
Liver microsome [3] = assay: Drug metabolism in Wistar rat liver microsomes assessed as recovered CCNU level at 2.8 mg after 10 mins by HPLC analysis; assay type: ADME; conditions: in vitro
Outline: (§1)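 Microsomes from phenobarbital-pretreated male Wistar rat liver (protein 2.1 mg/mL) in 0.1 M phosphate pH 7.4 with NADP, glucose 6-phosphate, MgCl₂ and G6PDH. Incubated under O₂ at 37 °C for 10 min; 2.8 mg (12 μmol) substrate in 20 mL total. Hexane extraction, then silica HPLC quantification of residual CCNU and OH-CCNU isomers.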

Liver microsome [4] = assay: Drug metabolism in Wistar rat liver microsomes assessed as recovered total OH-CCNU derivatives level at 2.8 mg after 10 mins by HPLC analysis; assay type: ADME; conditions: in vitro; outline: as §1
[5] = Antitumor activity against mouse TLX5 cells allografted in mouse assessed as increase in host survival time at 10 mg/kg relative to control; assay type: functional, TLX-5
[6] = Antitumor activity against mouse TLX5 cells allografted in mouse assessed as increase in host survival time at 20 mg/kg relative to control; assay type: functional, TLX-5
[7] = Antitumor activity against mouse TLX5 cells allografted in mouse assessed as increase in host survival time at 40 mg/kg relative to control; assay type: functional, TLX-5
[8] = Antitumor activity against mouse TLX5 cells allografted in mouse assessed as increase in host survival time at 80 mg/kg relative to control; assay type: functional, TLX-5
[9] = Antitumor activity against mouse TLX5 cells allografted in mouse assessed as increase in host survival time at 160 mg/kg relative to control; assay type: functional, TLX-5
[10] = Drug metabolism in Wistar rat liver microsomes at 50 ug/ml after 2.5 mins; assay type: ADME; conditions: read-out: Drug metabolism
Outline: (§2)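 Equimolar CCNU and CCNU-d10, each 50 μg/mL (0.21 mM), co-incubated at 37 °C under O₂ with phenobarbital-induced male Wistar rat liver microsomes plus NADPH-generating system in 0.1 M phosphate pH 7.4. Duplicate 1 mL samples taken at intervals into hexane containing CCNU-d4 internal standard. Residual drug measured by 12 eV mass spectrometry. Heat-inactivated microsomes used as control.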

[11] = Drug metabolism in Wistar rat liver microsomes at 50 ug/ml after 5 mins; assay type: ADME; conditions: read-out: Drug metabolism; outline: as §2
[12] = Drug metabolism in Wistar rat liver microsomes at 50 ug/ml after 10 mins; assay type: ADME; conditions: read-out: Drug metabolism; outline: as §2
[13] = Drug metabolism in Wistar rat liver microsomes at 50 ug/ml after 20 mins; assay type: ADME; conditions: read-out: Drug metabolism; outline: as §2
W256 [14] = assay: Antitumor activity against 4 ug/ml compound treated rat Walker 256 cells allografted in rat assessed as increase of host survival time cells incubated for 2 hrs with rat liver microsomes and NADPH prior to animal injection; assay type: functional
W256 [15] = assay: Antitumor activity against 1 ug/ml compound treated rat Walker 256 cells allografted in rat assessed as increase of host survival time cells incubated for 2 hrs with rat liver microsomes and NADPH prior to animal injection; assay type: functional
W256 [16] = assay: Antitumor activity against 0.5 ug/ml compound treated rat Walker 256 cells allografted in rat assessed as increase of host survival time cells incubated for 2 hrs with rat liver microsomes and NADPH prior to animal injection; assay type: functional
W256 [17] = assay: Antitumor activity against 0.25 ug/ml compound treated rat Walker 256 cells allografted in rat assessed as increase of host survival time cells incubated for 2 hrs with rat liver microsomes and NADPH prior to animal injection; assay type: functional
W256 [18] = assay: Antitumor activity against 4 ug/ml compound treated rat Walker 256 cells allografted in rat assessed as increase of host survival time cells incubated for 2 hrs with NADPH prior to animal injection; assay type: functional
W256 [19] = assay: Antitumor activity against 1 ug/ml compound treated rat Walker 256 cells allografted in rat assessed as increase of host survival time cells incubated for 2 hrs with NADPH prior to animal injection; assay type: functional
W256 [20] = assay: Antitumor activity against 0.5 ug/ml compound treated rat Walker 256 cells allografted in rat assessed as increase of host survival time cells incubated for 2 hrs with NADPH prior to animal injection; assay type: functional
W256 [21] = assay: Antitumor activity against 0.25 ug/ml compound treated rat Walker 256 cells allografted in rat assessed as increase of host survival time cells incubated for 2 hrs with NADPH prior to animal injection; assay type: functional

| Retention_time (Liver microsome [1]) [min] | SMILES | Activity [2] [%] | Drug metabolism (Liver microsome [3]) [µg] | Drug metabolism (Liver microsome [4]) [µg] | Activity [5] [%] | Activity [6] [%] | Activity [7] [%] | Activity [8] [%] | Activity [9] [%] | also measured |
| --- | --- | --- | --- | --- | --- | --- | --- | --- | --- | --- |
| 9.6 | O=NN(CCCl)C(=O)N[C@H]1CC[C@@H](O)CC1 | – | – | – | – | – | – | – | – | – |
| 16.9 | O=NN(CCCl)C(=O)N[C@H]1CC[C@H](O)CC1 | – | – | – | – | – | – | – | – | – |
| 2.8 | O=NN(CCCl)C(=O)N[C@H]1CCCC[C@H]1O | – | – | – | – | – | – | – | – | – |
| – | [2H]C1([2H])CCCC([2H])([2H])C1NC(=O)N(CCCl)N=O | -5.1 | 272 | 1089 | 63.6 | 79.7 | 178.7 | -9.1 | -21.3 | – |
| – | [2H]C1([2H])CC(NC(=O)N(CCCl)N=O)CC([2H])([2H])C1([2H])[2H] | 38.1 | 538 | 994 | 38.1 | 95.8 | 81.4 | -7.3 | -32 | – |
| – | [2H]C1([2H])C(NC(=O)N(CCCl)N=O)C([2H])([2H])C([2H])([2H])C([2H])([2H])C1([2H])[2H] | – | 498 | 911 | 20 | 42 | 217 | -22 | -28 | metabolised at 2.5 min, 50 ug/ml [10]: 16.1%; metabolised at 5 min, 50 ug/ml [11]: 38.3%; metabolised at 10 min, 50 ug/ml [12]: 69.5%; metabolised at 20 min, 50 ug/ml [13]: 91.9% |
| 3.8 | O=NN(CCCl)C(=O)N[C@H]1CCCC[C@@H]1O | – | – | – | – | – | – | – | – | – |
| – | O=NN(CCCl)C(=O)N[C@H]1CCC[C@@H](O)C1 | – | – | – | – | – | – | – | – | Retention time (Liver microsome [1]): 7.8 min |
| – | O=NN(CCCl)C(=O)N[C@H]1CCC[C@H](O)C1 | – | – | – | – | – | – | – | – | Retention time (Liver microsome [1]): 7.1 min |
| – | O=NN(CCCl)C(=O)NC1CCCCC1 [LOMUSTINE] | 1 | – | 1230 | 54 | 69.6 | 76.8 | -23.3 | -31.4 | Survival (W256 [14]): 30 days; Activity (W256 [15]): 145%; Activity (W256 [16]): 106%; Activity (W256 [17]): 21%; Survival (W256 [18]): 30 days; Activity (W256 [19]): 64%; Activity (W256 [20]): 60%; Activity (W256 [21]): 9%; metabolised at 2.5 min, 50 ug/ml [10]: 26.8%; metabolised at 5 min, 50 ug/ml [11]: 47.9%; metabolised at 10 min, 50 ug/ml [12]: 72.5%; metabolised at 20 min, 50 ug/ml [13]: 91.8% |
